Data as given in ChEMBL document CHEMBL1123722, “Comparative antitumor studies on platinum(II) and platinum(IV) complexes containing 1,2-diaminocyclohexane” (J Med Chem, 1987).

Key:
B16 = test: Antitumor activity against B16 tumor ascite cells implanted ip in BDF1 mice was determined at a dose of 1.6-2 mg/kg; type: functional, organism-based; settings: Mus musculus
L1210 = test: Antitumor activity against 10E6 L1210 ascites cells implanted ip in CDF1 mice was determined after a dose of 6-10 mg/kg; type: functional, organism-based; settings: Mus musculus
How it was run: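 CDF1 mice implanted with 1 × 10⁶ L1210 ascites cells ip. Complexes were suspended in 0.9% NaCl with a drop of Tween 80 and given ip on day 1 after tumor inoculation. Groups were five treated mice and 10 leukemic controls. Mice were observed daily. Activity is % T/C: median survival time of treated ÷ untreated controls × 100.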

Sequence CISPLATIN has a T/C (B16) of 167% and a T/C (L1210) of 150%.
